Screening data (PubChem BioAssay)
The entries come from a sample that favours hits as a whole.
T cruzi repl: T. cruzi replication inhibition. T. cruzi beta-gal in NIH3T3, luminescence, 90 h. inhibition, % (concentration not given with the values). actives 1.4% (n = 300,000). AID 1885;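 active = mean inhibition across valid replicates above about 55%, limit read from the data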;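 also: signal also drops with host cell toxicity which is not excluded here; 0% = plate median of DMSO wells and 100% = zero luminescence signal; higher percent means less beta-gal luminescence so fewer parasites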
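Material: NIH/3T3 host cells with β-galactosidase reporter T. cruzi; Input: 5,000 host fibroblasts per well; Medium: DMEM, 2% fetal bovine serum; Compound: 50 nL DMSO compound solution per well; Schedule: 3 h host attachment, then at least 90 h co-culture; Detection: luminescent β-galactosidase signal after 60 min lysis.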
CHOP inhibitor: CHOP inhibition in unfolded protein response; CHO-K1 CHOP-promoter luciferase, tunicamycin-induced, 15-18 h; inhibition, % at 10 µM; actives 3.8% (n = 220,000);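 active = compounds that reduced the stress-induced luciferase reporter signal by more than about 70% of percent inhibition, limit read from the data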;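 also: 0% = tunicamycin plus vehicle and 100% = wells without tunicamycin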
Dynein transport: blocks dynein driven cargo transport along microtubules; 3617.4 mouse cells, GR-EGFP nuclear translocation imaging; test concentration mostly 20 µM; stimulated with dexamethasone, 1 µM; stronger effect = lower value; z-score, hits read low; actives 0.47% (n = 220,000); AID 1381;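 active = plate z-score of nuclear minus cytoplasmic receptor signal below a set negative limit, without overly bright fluorescence or cell loss, cut at about -3.5 in these data, passing the limit was not always enough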;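 also: z-score of nuclear minus cytoplasmic ring GR-EGFP intensity difference per well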
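medium = tetracycline-free induction medium containing charcoal-stripped FBS | also added = 1.0 µM final dexamethasone stimulus | schedule = 48 h induction, 1 h compound, 30 min dex at 37 °C | technique = fixed, Hoechst-stained cells imaged at 10x for EGFP | measure = GR-EGFP nuclear translocation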
L major viab: inhibitors of Leishmania major promastigote growth; Leishmania major promastigotes, resazurin fluorescence viability; inhibition, % at 10 µM; actives 9% (n = 200,000); AID 1063; in the data active = inhibition above about 50%;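 also: promastigotes grown with compound for 44 hours at 28 °C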
CHOP UPR activ: activators of apoptotic arm of unfolded protein response (CHOP). CHO-CHOP luciferase reporter, UPR activation, luminescence; percent of tunicamycin response over DMSO baseline. activation, % at 10 µM. actives 0.34% (n = 330,000). AID 449763;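 active = at 10 µM dose, activation of 40% or more, normalized to positive control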;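 also: 100% = tunicamycin at 10 µg/mL and 0% = DMSO alone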
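Assay system: CHO-CHOP cells, stable luciferase reporter of PERK-eIF2a-CHOP signalling / Buffer or medium: F12 plus 10% serum / Compound dosing: one dose, 10 µM in 0.5% DMSO / Times: 6 h compound treatment, 37 °C / Technique: luciferase luminescence / Read-out: % reporter activation, DMSO baseline versus tunicamycin full activation / Benchmarks: tunicamycin and DMSO controls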
XBP1 UPR activ: adaptive UPR (XBP1) activation; AID 463104; activation, % at 20 µM; actives 0.33% (n = 330,000); CHO-XBP1 luciferase reporter, IRE1-XBP1 UPR activation, luminescence; percent of tunicamycin response, DMSO as zero;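 active = versus positive control, 20 µM dose yields 30% or more activation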;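 also: 100% = tunicamycin at 10 µg/mL and 0% = DMSO only wells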
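Material: CHO cell line with stable XBP1 luciferase reporter; schedule: 16-18 h cell attachment at 37 °C, then 6 h compound exposure; signal: glow luminescence from Steady-Glo reagent; medium: serum-containing F12 medium, 10% FBS; benchmarks: tunicamycin 10 µg/mL and vehicle-only wells; read-out: percent activation relative to tunicamycin reference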
* marks the source's active call; other numbers are inactive results; . = no result given.

SMILES	T cruzi repl	CHOP inhibitor	Dynein transport	L major viab	CHOP UPR activ	XBP1 UPR activ
C=C(C)COc1ccc(-c2nc(N)nc(C)c2-c2ccc(OC)cc2)c(O)c1	48	92*	0.025	-1	4	-2
N#Cc1nc(-c2ccc(OCc3ccccc3)cc2)oc1NCCCn1ccnc1	38	28	-0.37	52*	1	4
O=C(NC(NC(=S)Nc1c(Cl)cccc1Cl)C(Cl)(Cl)Cl)OCc1ccccc1 (configuration not stated)	10	-31	-0.43	98*	0	0
CCCCOC(=O)NC(NCC(O)c1ccccc1)(C(F)(F)F)C(F)(F)F (configuration not stated)	-6	81*	2.4	4	-2	-1
Cn1nc(C(=O)NNC(=O)c2cccc(Cl)c2)ccc1=O	.	.	.	.	0	-2
CC(Sc1nc(-c2ccccc2)cc(C(F)(F)F)n1)C(=O)Nc1sc2c(c1C#N)CCC2 (configuration not stated)	56*	19	-0.95	10	1	1
CCOC(=O)/C(=C/C=C1\Sc2ccccc2N1CC)C(C)=O	19	30	-0.47	15	1	4
COc1ccc(N2CCN(C(CNC(=O)c3ccc4c(c3)OCO4)c3cccnc3)CC2)cc1 (configuration not stated)	45	-1	0.7	90*	1	-1
O=C(CSc1nc2sc3c(c2c(=O)n1-c1ccccc1)CCCC3)NCc1ccco1	35	84*	-0.87	-2	-1	-1
c1coc(-c2nc3c4c5c(sc4ncn3n2)CCCC5)c1	1	79*	-0.41	-1	0	2
O=C(Nc1oc2ccccc2c(=O)c1-c1ccc(Cl)cc1)c1ccco1	-11	.	.	.	-2	-2
COc1ccccc1OCC(=O)NCC1CCCN(Cc2cnn(C)c2C)C1 (configuration not stated)	18	.	.	.	-1	-3
Cc1[nH]n(-c2ccc([N+](=O)[O-])cc2)c(=O)c1C=NCCN1CCN(C(=O)c2ccc(F)cc2)CC1	6	5	1.2	-7	-1	-1
CCc1ccc(N(CC(=O)Nc2ccccc2C(=O)N2CCOCC2)S(C)(=O)=O)cc1	-3	15	-1	51*	-1	-1
CC(C)(C)CC(C)(C)c1ccc(O)c(CN2CCN(CCC#N)CC2)c1	35	73*	0.32	97*	0	-2
O=C(Nc1nncs1)c1cc2c(s1)CCC2	-3	6	-1.1	-10	4	-1
CC1(c2ccccc2)CC(C)(C)N(C(N)=O)c2ccccc21 (configuration not stated)	-5	.	.	.	1	-2
Cc1cc2c(cc1C)NC(c1c(C)n(C)n(-c3ccccc3)c1=O)C1=C(CC(C)(C)CC1=O)N2 (configuration not stated)	55*	-25	-0.67	100*	4	-1
COc1ccc(NC(=S)N(CCCN2CCCC2)Cc2cccs2)cc1	-31	-13	-0.22	80*	1	0
COc1ccccc1C(=O)NC(=O)COC(=O)CNC(=O)c1ccc(Cl)c([N+](=O)[O-])c1	-7	.	.	.	7	4
Cc1cnccc1CNC(=O)C1CCC(=O)N(Cc2ccc(Cl)cc2)C1 (configuration not stated)	-1	.	.	.	-1	-1
Cc1cc(=O)oc2cc(O[C@@H]3O[C@H](CO)[C@@H](O)[C@H](O)[C@H]3O)ccc12	-6	.	.	.	-1	-6
CCOc1ccccc1-c1cc(C(=O)N/N=C/c2ccc3c(c2)OCO3)c2ccccc2n1	.	-3	0.51	51*	.	.
CCN(CC)CCNC(=O)c1ccc(NC(=O)c2cccc(-n3cnnn3)c2)cc1	-7	.	.	.	1	0
COc1cc(/C=N/Nc2ccccc2[N+](=O)[O-])cc(OC)c1O	4	30	-0.44	30	1	13
SMILES	T cruzi repl	CHOP inhibitor	Dynein transport	L major viab	CHOP UPR activ	XBP1 UPR activ
CC(OC(=O)CN1C(=O)c2ccccc2C1=O)C(=O)NC1CCCCC1 (configuration not stated)	-6	.	.	.	2	-1
CC(=O)c1ccc(OCCCC(=O)Nc2ccc(C)c(S(=O)(=O)N(C)C)c2)cc1	-4	-4	-0.9	61*	3	1
O=C(Nc1nnc(Cc2ccc([N+](=O)[O-])cc2)s1)Nc1ccccc1F	-16	74*	-1.3	-9	-1	3
Oc1ccccc1CNc1cccc2cccnc12	7	33	-1.5	4	4	6
O=C(c1cc(COc2ccc3ncccc3c2)on1)N1CCC(O)CC1	-29	22	-1.3	9	2	0
Cc1cc(NC(=O)CCC(=O)N(CC(=O)NC2CCCC2)c2ccccc2)no1	-11	-4	-0.87	-3	-1	-3
Cc1cc2cc(C(c3nnnn3Cc3ccco3)N3CCc4ccccc4C3)c(=O)[nH]c2cc1C (configuration not stated)	18	34	-0.58	91*	-2	0
Cc1occc1C(=O)Nc1nnc(-c2cccs2)s1	-12	81*	-0.24	-5	7	5
COc1ccc(/C=C/C(=O)c2ccc(O)cc2)cc1CN1CCOCC1	-12	-65	-0.81	98*	-1	-2
CC1CCCC(NC(=O)COC(=O)c2ccc3ncsc3c2)C1C (configuration not stated)	.	.	.	.	2	-3
CCOc1cc(C(c2c(C)[nH][nH]c2=O)c2c(C)[nH][nH]c2=O)ccc1OCc1ccc([N+](=O)[O-])cc1	8	-7	-0.83	100*	1	-1
O=C1NN(c2cccc(Br)c2)C(=O)/C1=C/c1ccc(-c2cc([N+](=O)[O-])ccc2O)o1	0	104*	-0.66	.	0	-2
COc1ccc(NC(=O)C(C)N=C2NS(=O)(=O)c3ccccc32)cc1S(N)(=O)=O (configuration not stated)	.	.	.	.	-1	-4
CC(NS(=O)(=O)c1cc(C(F)(F)F)ccc1Cl)C(=O)N(C)C1CCN(C)CC1 (configuration not stated)	.	.	.	.	2	-2
CCOc1ccc(S(=O)(=O)Nc2ccc(C(=O)NCC(C)(C)N3CCOCC3)cc2)cc1	-2	.	.	.	1	2
CN(Cc1nc2ccccc2c(=O)[nH]1)C(=O)C1CC(=O)N(c2cccc3ccccc23)C1 (configuration not stated)	.	.	.	.	3	-1
CCN(Cc1ccccc1)S(=O)(=O)c1ccc(C(=O)N(CCCN(C)C)c2nc3c(C)c(C)ccc3s2)cc1	60*	.	.	.	5	30
CCOC(=O)c1cccc(Nc2ncnc3ccccc23)c1	9	33	0.051	47	-1	0
CCOc1ccccc1OCCOc1ccccc1CC	11	76*	0.052	-1	-2	-4
Cc1ccc(NC(=O)Cn2nnc(-c3ccccc3NC(=O)c3cccs3)n2)cc1	22	.	0.3	-1	2	5
COc1ccccc1NC(=S)N=Nc1c(O)[nH]c2ccc(Br)cc12	39	-20	-0.37	.	9	5
Cc1ccc(-n2nc(C)c(NC(=O)CCl)c2C)cc1C	-22	-154	-0.1	56*	4	0
